Measured values as given in ChEMBL document CHEMBL2417485, “Quinazoline-based multi-tyrosine kinase inhibitors: synthesis, modeling, antitumor and antiangiogenic properties” (Eur J Med Chem, 2013).
Active and inactive are the calls of the source. The calls are words filed in the database; no cut-off is given here.

Experiments:
NIH3T3 = assay: Antiproliferative activity against mouse NIH/3T3 cells after 72 hrs by MTT assay; format: cell-based; settings: NIH3T3, 72 h
A-431 = assay: Antiproliferative activity against human A431 cells after 72 hrs by MTT assay; format: functional, cell-based; settings: A-431, 72 h
HUVEC [1] = assay: Antiangiogenic activity in HUVEC assessed as effect on number of cell meshwork at 0.1 uM after 18 hrs; settings: Homo sapiens
HUVEC [2] = assay: Antiproliferative activity against HUVEC after 72 hrs by MTT assay; format: cell-based; settings: Homo sapiens
Mus musculus [3] = assay: Inhibition of FGF2-induced neovascularization in C57/BL6 mouse assessed as reduction in hemoglobin concentration in matrigel plug at 1 uM, sc measured after 7 days; format: functional, organism-based
In short: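 Three-month-old C57/BL6 mice under isoflurane received 0.5 mL Matrigel GFR subcutaneously into the flank. The gel contained heparin (12 U.I.), ±FGF-2 200 ng/plug and 1 µM compound. After 7 days, plugs were removed and steeped overnight at 4 °C in 0.1% Brij-35/PBS. Hemoglobin was measured with Drabkin's reagent at 540 nm.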

HT-29 = assay: Antiproliferative activity against human HT-29 cells after 72 hrs by MTT assay; format: functional, cell-based; settings: HT-29, 72 h
[4] = Antiproliferative activity against mouse BNL 1ME A.7R.1 cells after 72 hrs by MTT assay; format: functional, cell-based
HeLa = assay: Antiproliferative activity against human HeLa cells after 72 hrs by MTT assay; format: functional, cell-based
HUVEC [5] = assay: Antiangiogenic activity in HUVEC assessed as disruption of tube-like structures at 0.1 uM after 18 hrs by phase contrast microscopy; settings: Homo sapiens
HUVEC [6] = assay: Antiangiogenic activity in HUVEC assessed as reduction in cell migration at 1 uM after 4 hrs by matrigel assay; format: functional, cell-based; settings: Homo sapiens, in the assay text read “by modified Boyden chamber assay” for “by matrigel assay”
In short: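 Modified Boyden chamber. HUVECs (3×10^4 cell/cm²) were placed on 5.0 µm pore inserts in basal medium with 1% FCS, ±1 µM compound; the lower chamber held growth-factor medium. After 4 h, cells were fixed, the upper side was swabbed, and membranes were DAPI-stained. Nuclei were counted in five fields per insert. Five repeats; results are the percent change from growth-factor-only controls.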

[7] = Antiproliferative activity against human MCF7/beta cells after 72 hrs by MTT assay; format: functional, cell-based; settings: MCF7, 72 h
[8] = target: T1, Platelet-derived growth factor receptor beta (Homo sapiens, UniProt P09619); assay: Inhibition of PDGFRbeta (unknown origin)
HUVEC [9] = assay: Antiangiogenic activity in HUVEC assessed as decrease in dimensional parameters at 0.1 uM after 18 hrs; settings: Homo sapiens
[10] = target: Proto-oncogene tyrosine-protein kinase Src (Homo sapiens, UniProt P12931); assay: Inhibition of Src (unknown origin)
Mus musculus [11] = assay: Antitumor activity against mouse BNL 1ME A.7R.1 cells allografted in Balb/c mouse assessed as tumor growth inhibition at 50 mg/kg, ip daily measured after 7 days; format: functional, organism-based; set-up: dose 50 mg/kg
In short: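 Male Balb/c mice, 10 weeks old, received 10⁷ BNL 1ME A.7R.1 cells in PBS subcutaneously in the dorsal region. From day 7, mice were dosed daily ip with 50 mg/kg in 0.9% NaCl with 5% PEG 400 and 0.5% Tween 80, or vehicle. Tumors were measured daily for 7 days by caliper (V = AB²/2). Mean ± SEM, five animals per group.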

[12] = target: Tyrosine-protein kinase ABL1 (Homo sapiens, UniProt P00519); assay: Inhibition of Abl (unknown origin)
HUVEC [13] = assay: Induction of apoptosis in HUVEC assessed as mono-/oligo-nucleosome formation at 10 uM after 24 hrs by ELISA; format: functional, cell-based; settings: Homo sapiens
[14] = target: Vascular endothelial growth factor receptor 2 (Homo sapiens) (UniProt P35968); assay: Inhibition of VEGFR2 (unknown origin) at 1 uM
In short: (§1)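 Recombinant FGFR-1 or VEGFR-2 (final 200 ng/mL) in MOPS pH 7.2 buffer with MgCl2, EGTA, EDTA, DTT and BSA. Compound range was 1–0.01 µM. Reactions used myelin basic protein (0.2 mg/ml), 0.05 mM ATP and 0.25 μCi [γ-32P]ATP, 30 °C for 20 min.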

[15] = target: Fibroblast growth factor receptor 1 (Homo sapiens, UniProt P11362); assay: Inhibition of FGFR1 (unknown origin); in short: as §1
HUVEC [16] = assay: Antiproliferative activity against HUVEC assessed as reduction in cell viability at 10 uM after 24 hrs by MTT assay; format: cell-based; settings: human
In short: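 Primary HUVECs (passage ≤5) were seeded at 1×10^4 cell/cm² and grown for 24 h. They were exposed to compound at 10 μM for 24 h (20 h, then MTT 0.50 mg/ml for 4 h). Absorbance was read at 570 nm. Results are the percent change from untreated cultures; mean ± SD of ≥3 experiments.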

[17] = target: T1, Platelet-derived growth factor receptor beta; assay: Inhibition of PDGFRbeta (unknown origin) at 1 uM
[18] = Toxicity in mouse BNL 1ME A.7R.1 cells allografted Balb/c mouse model assessed as body weight loss at 50 mg/kg, ip daily measured after 3 days; format: organism-based; set-up: dose 50 mg/kg, route intraperitoneal; settings: in vivo, 72 h
[19] = target: Epidermal growth factor receptor (Homo sapiens, UniProt P00533); assay: Inhibition of EGFR (unknown origin)

Tyrosine-protein kinase ABL1, sequence (P00519 whole entry): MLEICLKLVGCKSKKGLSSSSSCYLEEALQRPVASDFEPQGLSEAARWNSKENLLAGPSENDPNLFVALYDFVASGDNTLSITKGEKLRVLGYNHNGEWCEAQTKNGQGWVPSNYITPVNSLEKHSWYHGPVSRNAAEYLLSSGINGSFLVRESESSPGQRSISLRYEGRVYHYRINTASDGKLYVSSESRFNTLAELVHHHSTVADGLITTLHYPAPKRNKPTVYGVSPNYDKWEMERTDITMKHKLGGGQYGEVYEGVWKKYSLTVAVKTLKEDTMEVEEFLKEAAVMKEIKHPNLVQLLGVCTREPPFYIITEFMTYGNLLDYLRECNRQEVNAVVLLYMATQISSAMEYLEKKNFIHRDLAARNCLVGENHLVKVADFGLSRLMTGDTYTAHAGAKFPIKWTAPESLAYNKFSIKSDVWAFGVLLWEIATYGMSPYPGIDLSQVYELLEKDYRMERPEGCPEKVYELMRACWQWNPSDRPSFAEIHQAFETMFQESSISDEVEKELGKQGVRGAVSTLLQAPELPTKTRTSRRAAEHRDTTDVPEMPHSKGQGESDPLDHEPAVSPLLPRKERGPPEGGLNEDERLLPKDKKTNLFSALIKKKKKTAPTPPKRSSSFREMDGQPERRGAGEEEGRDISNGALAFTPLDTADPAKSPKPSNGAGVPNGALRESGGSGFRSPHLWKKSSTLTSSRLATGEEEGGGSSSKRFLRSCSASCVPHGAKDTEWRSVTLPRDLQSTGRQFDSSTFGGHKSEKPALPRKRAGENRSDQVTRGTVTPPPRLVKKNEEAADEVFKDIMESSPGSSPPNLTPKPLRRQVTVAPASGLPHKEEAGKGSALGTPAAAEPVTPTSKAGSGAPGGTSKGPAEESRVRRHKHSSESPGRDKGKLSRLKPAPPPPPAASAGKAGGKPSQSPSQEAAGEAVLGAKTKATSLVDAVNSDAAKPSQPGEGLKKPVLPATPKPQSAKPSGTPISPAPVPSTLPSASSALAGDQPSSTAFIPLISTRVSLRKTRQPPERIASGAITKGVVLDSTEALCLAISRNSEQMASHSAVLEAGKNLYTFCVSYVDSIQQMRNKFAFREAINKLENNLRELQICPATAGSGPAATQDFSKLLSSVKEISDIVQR
T1 sequence (P09619 whole entry): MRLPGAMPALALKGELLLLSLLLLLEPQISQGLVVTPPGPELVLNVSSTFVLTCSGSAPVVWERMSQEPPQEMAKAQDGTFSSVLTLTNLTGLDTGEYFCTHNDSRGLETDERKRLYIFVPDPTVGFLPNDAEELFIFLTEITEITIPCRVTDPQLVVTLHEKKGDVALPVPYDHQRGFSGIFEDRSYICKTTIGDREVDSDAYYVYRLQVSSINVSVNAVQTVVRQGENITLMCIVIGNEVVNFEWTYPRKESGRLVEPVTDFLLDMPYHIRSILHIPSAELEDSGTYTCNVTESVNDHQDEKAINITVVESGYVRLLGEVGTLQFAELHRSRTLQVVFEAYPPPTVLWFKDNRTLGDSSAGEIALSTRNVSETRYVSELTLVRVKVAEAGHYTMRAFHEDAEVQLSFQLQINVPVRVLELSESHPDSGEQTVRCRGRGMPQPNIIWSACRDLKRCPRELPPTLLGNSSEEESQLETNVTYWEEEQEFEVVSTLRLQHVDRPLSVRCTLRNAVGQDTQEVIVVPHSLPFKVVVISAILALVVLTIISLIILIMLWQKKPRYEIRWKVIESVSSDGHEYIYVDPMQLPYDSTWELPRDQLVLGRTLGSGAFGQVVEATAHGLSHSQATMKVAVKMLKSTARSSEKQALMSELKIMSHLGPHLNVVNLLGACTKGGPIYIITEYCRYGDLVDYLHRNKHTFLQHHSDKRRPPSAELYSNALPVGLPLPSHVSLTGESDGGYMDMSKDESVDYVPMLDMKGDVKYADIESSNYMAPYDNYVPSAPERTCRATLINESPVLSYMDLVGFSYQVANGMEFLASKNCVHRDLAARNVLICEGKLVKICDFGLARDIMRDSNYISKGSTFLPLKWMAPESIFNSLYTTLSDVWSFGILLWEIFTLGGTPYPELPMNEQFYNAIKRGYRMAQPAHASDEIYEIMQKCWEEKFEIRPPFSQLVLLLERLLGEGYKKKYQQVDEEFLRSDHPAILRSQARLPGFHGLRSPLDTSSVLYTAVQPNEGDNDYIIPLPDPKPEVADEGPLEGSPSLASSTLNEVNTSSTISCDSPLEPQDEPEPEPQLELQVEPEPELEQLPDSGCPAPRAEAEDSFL
Fibroblast growth factor receptor 1, sequence (P11362 whole entry): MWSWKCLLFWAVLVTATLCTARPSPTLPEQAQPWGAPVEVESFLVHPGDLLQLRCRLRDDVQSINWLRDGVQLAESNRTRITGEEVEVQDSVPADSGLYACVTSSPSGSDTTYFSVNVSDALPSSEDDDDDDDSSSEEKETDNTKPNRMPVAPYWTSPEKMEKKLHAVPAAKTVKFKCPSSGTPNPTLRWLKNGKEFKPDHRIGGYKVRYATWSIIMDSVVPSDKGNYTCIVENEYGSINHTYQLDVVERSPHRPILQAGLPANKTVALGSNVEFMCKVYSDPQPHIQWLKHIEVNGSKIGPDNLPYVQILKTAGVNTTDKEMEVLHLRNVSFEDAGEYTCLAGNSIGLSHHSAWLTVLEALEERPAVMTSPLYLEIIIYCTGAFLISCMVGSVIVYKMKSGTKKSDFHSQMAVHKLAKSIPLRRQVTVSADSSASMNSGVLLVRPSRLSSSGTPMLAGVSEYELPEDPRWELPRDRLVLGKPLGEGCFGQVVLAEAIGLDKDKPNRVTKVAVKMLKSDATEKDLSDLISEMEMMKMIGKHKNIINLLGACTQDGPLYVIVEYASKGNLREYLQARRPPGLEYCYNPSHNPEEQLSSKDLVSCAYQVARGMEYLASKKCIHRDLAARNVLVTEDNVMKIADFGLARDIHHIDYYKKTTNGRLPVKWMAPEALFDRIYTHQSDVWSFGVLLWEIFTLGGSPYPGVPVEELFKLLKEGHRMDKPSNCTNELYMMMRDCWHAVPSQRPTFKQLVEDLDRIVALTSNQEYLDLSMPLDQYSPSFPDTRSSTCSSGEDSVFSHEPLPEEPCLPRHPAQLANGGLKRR
Proto-oncogene tyrosine-protein kinase Src, sequence (P12931 2-536 limits assumed): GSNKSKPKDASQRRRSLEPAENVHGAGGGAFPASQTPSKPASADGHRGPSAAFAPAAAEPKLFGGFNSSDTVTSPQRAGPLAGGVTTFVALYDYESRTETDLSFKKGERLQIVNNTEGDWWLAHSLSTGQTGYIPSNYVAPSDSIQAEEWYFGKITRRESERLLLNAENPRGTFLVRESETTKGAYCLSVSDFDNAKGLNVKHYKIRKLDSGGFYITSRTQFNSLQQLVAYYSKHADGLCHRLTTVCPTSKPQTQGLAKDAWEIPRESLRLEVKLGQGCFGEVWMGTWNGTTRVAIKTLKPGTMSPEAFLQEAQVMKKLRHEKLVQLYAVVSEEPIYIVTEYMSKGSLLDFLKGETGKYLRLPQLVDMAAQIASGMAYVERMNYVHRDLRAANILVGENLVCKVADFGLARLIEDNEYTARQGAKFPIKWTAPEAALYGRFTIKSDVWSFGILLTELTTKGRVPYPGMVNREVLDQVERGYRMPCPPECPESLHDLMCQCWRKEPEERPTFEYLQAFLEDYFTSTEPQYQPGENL
Vascular endothelial growth factor receptor 2 (Homo sapiens), sequence (P35968 whole entry): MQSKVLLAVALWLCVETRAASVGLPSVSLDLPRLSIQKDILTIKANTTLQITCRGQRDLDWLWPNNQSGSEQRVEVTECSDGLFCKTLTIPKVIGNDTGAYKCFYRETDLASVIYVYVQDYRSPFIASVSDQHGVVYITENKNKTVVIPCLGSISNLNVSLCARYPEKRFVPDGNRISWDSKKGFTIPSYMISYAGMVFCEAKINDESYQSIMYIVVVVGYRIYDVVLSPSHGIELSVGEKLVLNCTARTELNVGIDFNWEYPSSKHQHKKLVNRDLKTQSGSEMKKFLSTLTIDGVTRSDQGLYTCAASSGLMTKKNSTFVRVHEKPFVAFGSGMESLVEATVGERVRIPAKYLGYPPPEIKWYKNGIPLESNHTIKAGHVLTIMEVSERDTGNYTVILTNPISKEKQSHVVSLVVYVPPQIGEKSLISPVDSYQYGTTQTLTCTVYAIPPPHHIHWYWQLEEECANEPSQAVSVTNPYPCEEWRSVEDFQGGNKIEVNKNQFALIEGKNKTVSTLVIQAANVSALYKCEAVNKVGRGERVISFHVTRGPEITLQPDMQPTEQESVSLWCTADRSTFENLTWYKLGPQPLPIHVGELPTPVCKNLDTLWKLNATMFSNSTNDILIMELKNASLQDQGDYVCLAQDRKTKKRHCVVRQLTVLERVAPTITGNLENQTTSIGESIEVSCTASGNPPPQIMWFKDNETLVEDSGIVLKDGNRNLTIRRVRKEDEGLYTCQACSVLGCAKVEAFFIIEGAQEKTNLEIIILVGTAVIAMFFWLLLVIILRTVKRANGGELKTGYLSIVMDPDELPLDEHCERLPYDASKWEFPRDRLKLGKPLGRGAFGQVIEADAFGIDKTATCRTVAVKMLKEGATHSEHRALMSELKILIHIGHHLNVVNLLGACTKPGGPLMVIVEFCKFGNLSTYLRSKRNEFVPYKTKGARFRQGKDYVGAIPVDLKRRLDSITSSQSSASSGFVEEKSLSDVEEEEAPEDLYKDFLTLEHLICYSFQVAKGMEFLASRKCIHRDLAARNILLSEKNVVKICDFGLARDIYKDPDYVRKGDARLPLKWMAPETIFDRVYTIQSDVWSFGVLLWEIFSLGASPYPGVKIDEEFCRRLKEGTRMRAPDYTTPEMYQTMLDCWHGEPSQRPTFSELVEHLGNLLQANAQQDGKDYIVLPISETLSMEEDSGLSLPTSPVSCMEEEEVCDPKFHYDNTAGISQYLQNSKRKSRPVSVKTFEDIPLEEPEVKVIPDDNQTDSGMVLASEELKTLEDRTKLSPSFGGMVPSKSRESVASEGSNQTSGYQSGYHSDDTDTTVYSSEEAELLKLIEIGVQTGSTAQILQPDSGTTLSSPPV

C=CCOc1cc2ncnc(Nc3cccc(Br)c3)c2cc1OC
IC50 (NIH3T3): > 10000 nM | IC50 (A-431): 4490 nM

CS(=O)(=O)Nc1cccc(Nc2ncnc3cc4c(cc23)OCO4)c1
IC50 (NIH3T3): > 10000 nM | IC50 (A-431): > 10000 nM

Cc1ccnc(Nc2ncnc3cc4c(cc23)OCO4)c1
IC50 (NIH3T3): > 10000 nM | IC50 (A-431): > 10000 nM

COc1cc2ncnc(Nc3cccc(Br)c3)c2cc1OC
Activity (HUVEC [1]): Active | IC50 (HUVEC [2]): 4060 nM | inhibition (Mus musculus [3]): inactive | IC50 (HT-29): > 10000 nM | IC50 [4]: 9500 nM | IC50 (HeLa): > 10000 nM | IC50 (NIH3T3): > 10000 nM | Activity (HUVEC [5]): inactive | inhibition (HUVEC [6]): Active | IC50 [7]: 8210 nM

Cl.c1ccc(-c2cccc(Nc3ncnc4cc5c(cc34)OCCO5)c2)cc1
Activity (HUVEC [1]): Active | IC50 (HUVEC [2]): 80 nM | inhibition (Mus musculus [3]): Active | IC50 (HT-29): 680 nM | IC50 [4]: 2700 nM | IC50 [8]: 100 nM | Activity (HUVEC [9]): Active | IC50 [10]: 642 nM | TGI (Mus musculus [11]): inactive | IC50 [12]: 24 nM | IC50 (HeLa): 620 nM | Activity (HUVEC [13]): Active | IC50 (NIH3T3): 600 nM | Activity (HUVEC [5]): Active | inhibition (HUVEC [6]): Active | inhibition [14]: 50% | IC50 [15]: 178 nM | IC50 [7]: 740 nM | Activity (HUVEC [16]): Toxic

Cc1cccc(Nc2ncnc3cc4c(cc23)OCCO4)n1
IC50 (NIH3T3): > 10000 nM | IC50 (A-431): > 10000 nM

Brc1cccc(Nc2ncnc3c2ccc2ccccc23)c1
IC50 (NIH3T3): > 10000 nM | IC50 (A-431): > 10000 nM

Cl.c1ccc(-c2cccc(Nc3ncnc4cc5c(cc34)OCCCO5)c2)cc1
Activity (HUVEC [1]): Active | IC50 (HUVEC [2]): 910 nM | inhibition (Mus musculus [3]): Active | inhibition [17]: 40% | IC50 (HT-29): 710 nM | IC50 [4]: 3000 nM | IC50 [10]: 645 nM | IC50 [12]: 56 nM | IC50 (HeLa): 5490 nM | Activity (HUVEC [13]): Active | IC50 (NIH3T3): 920 nM | Activity (HUVEC [5]): inactive | Activity [18]: Toxic | inhibition (HUVEC [6]): Active | inhibition [14]: 30% | IC50 [15]: 63 nM | IC50 [7]: 700 nM | IC50 [19]: 27 nM | Activity (HUVEC [16]): Toxic | IC50 (A-431): 660 nM

FC(F)(F)c1cccc(Nc2ncnc3c2ccc2ccccc23)c1
IC50 (NIH3T3): > 10000 nM | IC50 (A-431): > 10000 nM

Cc1cccc(Nc2ncnc3cc4c(cc23)OCO4)n1
IC50 (NIH3T3): > 10000 nM | IC50 (A-431): > 10000 nM

Cc1ccnc(Nc2ncnc3cc4c(cc23)OCCO4)c1
IC50 (NIH3T3): 6600 nM | IC50 (A-431): 5170 nM

Cn1c(=O)n(C)c2cc3c(Nc4cccc(C(F)(F)F)c4)ncnc3cc21
IC50 (NIH3T3): > 10000 nM | IC50 (A-431): > 10000 nM

Cc1cccc(Nc2ncnc3c2ccc2ccccc23)c1
IC50 (NIH3T3): > 10000 nM | IC50 (A-431): > 10000 nM

CS(=O)(=O)Nc1cccc(Nc2ncnc3cc4c(cc23)OCCO4)c1
IC50 (NIH3T3): > 10000 nM | IC50 (A-431): > 10000 nM

Cc1cccc(Nc2ncnc3cc4c(cc23)n(C)c(=O)n4C)c1
IC50 (NIH3T3): > 10000 nM | IC50 (A-431): > 10000 nM

Cl.c1ccc(-c2cccc(Nc3ncnc4cc5c(cc34)OCO5)c2)cc1
Activity (HUVEC [1]): Active | IC50 (HUVEC [2]): 750 nM | inhibition (Mus musculus [3]): Active | IC50 (HT-29): 950 nM | IC50 [4]: 2800 nM | IC50 [8]: 243 nM | IC50 [10]: 32 nM | TGI (Mus musculus [11]): Active | IC50 [12]: 51 nM | Activity (HUVEC [13]): inactive | IC50 (NIH3T3): 600 nM | Activity (HUVEC [5]): inactive | inhibition (HUVEC [6]): Active | IC50 [15]: 63 nM | Activity (HUVEC [16]): Non-toxic

C=CCOc1cc2ncnc(Nc3cccc(C(F)(F)F)c3)c2cc1OC
IC50 (NIH3T3): > 10000 nM | IC50 (A-431): 5950 nM

Cn1c(=O)n(C)c2cc3c(Nc4cccc(Br)c4)ncnc3cc21
IC50 (NIH3T3): > 10000 nM | IC50 (A-431): > 10000 nM

C=CCOc1cc2ncnc(Nc3cccc(C)c3)c2cc1OC
IC50 (NIH3T3): 6600 nM | IC50 (A-431): 8450 nM
